Assay results pooled from the literature.
Compare with care: the assays were run in different laboratories.
CDK4 with cyclin D1: Cyclin-dependent kinase 4, with cyclin D1 (CDK4, Homo sapiens, UniProt P11802)
OSBP: Oxysterol-binding protein 1 (OSBP, Homo sapiens, UniProt P22059)
SLC22A8: Organic anion transporter 3 (SLC22A8, Homo sapiens, UniProt Q8TCC7)

CN(C)C(=O)c1cc2cnc(Nc3cc(C(=O)O)cc(-c4cccc5c(=O)cc(N6CCOCC6)oc45)c3)nc2n1C1CCCC1
IC50 (CDK4 with cyclin D1; enzyme activity, inhibitor, radiometric): > 10 µM

CCOc1ccc(C(=O)CC(SCc2ccccc2)C(=O)O)cc1 (centres unmarked)
Ki (OSBP; ligand displacement, FP): > 1000 µM

Nc1nc2c(ncn2[C@@H]2O[C@H](COP(=O)(O)OP(=O)(O)OP(=O)(O)O)[C@@H](O)[C@H]2O)c(=O)[nH]1
Kd (GTPase KRas (KRAS, Homo sapiens, UniProt P01116, Q61H); binding): 0.118 µM

C=CC(=O)N1C[C@H](Nc2ncnc3[nH]ccc23)CC[C@@H]1C
Ki (SLC22A8; transporter uptake, inhibitor; HEK293; pH 7.4): 41 µM

CN(C)C(=O)c1cc2cnc(Nc3cc(C(F)(F)F)c(-c4ccc5c(=O)cc(N6CCOCC6)oc5c4)cn3)nc2n1C1CCCC1
IC50 (CDK4 with cyclin D1; enzyme activity, inhibitor, radiometric): > 10 µM

CCOc1ccc(C(=O)CC(SCc2ccc(OC)cc2)C(=O)O)cc1 (centres unmarked)
Ki (OSBP; ligand displacement, FP): 549 µM

CN(C)C(=O)c1cc2cnc(Nc3ccc(C(=O)NCCCCCCOc4cccc5c4C(=O)N(C4CCC(=O)NC4=O)C5=O)cc3)nc2n1C1CCCC1 (centres unmarked)
Kd (Cyclin-dependent kinase 4 (CDK4, Homo sapiens, UniProt P11802); binding, competition with immobilised ligand): < 0.2 µM

C[S+](CC[C@H](N)C(=O)O)C[C@H]1O[C@@H](n2cnc3c(N)ncnc32)[C@H](O)[C@@H]1O (some centres unmarked)
Kd (tapT (Escherichia coli, UniProt Q47319, D137A); binding, ITC): 590 µM

CCOc1ccc(C(=O)CC(SCc2ccc(Br)cc2)C(=O)O)cc1 (centres unmarked)
Ki (OSBP; ligand displacement, FP): 459 µM

CN(C)C(=O)c1cc2cnc(Nc3cc(C(=O)O)cc(-c4ccc5c(=O)cc(N6CCOCC6)oc5c4)c3)nc2n1C1CCCC1
IC50 (CDK4 with cyclin D1; enzyme activity, inhibitor, radiometric): 7.85 µM

CSC[C@H]1O[C@@H](n2cnc3c(N)ncnc32)[C@H](O)[C@@H]1O
Kd (tapT (Escherichia coli, UniProt Q47319); binding, ITC): 150 µM

CCOc1ccc(C(=O)CC(SCc2ccc(Cl)cc2)C(=O)OC)cc1 (centres unmarked)
Ki (OSBP; ligand displacement, FP): > 1000 µM

CN(C)C(=O)c1cc2cnc(Nc3cccc(-c4cccc5c(=O)cc(N6CCOCC6)oc45)c3)nc2n1C1CCCC1
IC50 (CDK4 with cyclin D1; enzyme activity, inhibitor, radiometric): 0.336 µM

O=C(O)c1ccc2nc(-c3cc(Cl)cc(Cl)c3)oc2c1
Ki (SLC22A8; transporter uptake, inhibitor; HEK293; pH 7.4): 2.36 µM
